The values below come from ChEMBL document CHEMBL1151977, “Antiviral constituents against respiratory viruses from Mikania micrantha” (J Nat Prod, 2009).

Series [1] can be described thus: Therapeutic index, ratio of TC50 for human Hep2 cells to IC50 for Respiratory syncytial virus infected in human Hep2 cells. It counts as cell-based, HEp-2. Conditions: read-out: TI. In a few lines: (§1)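 Antiviral IC50 came from a virus-induced cytopathic effect reduction assay in infected cells. Therapeutic index was calculated as TC50 divided by IC50.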
A short description of series [2]: Therapeutic index, ratio of TC50 for human Hep2 cells to IC50 for Parainfluenza virus type 3 infected in human Hep2 cells. It is filed as cell-based, HEp-2. Conditions: read-out: TI. In a few lines: as §1
Series [3] can be described thus: Cytotoxicity against MDCK cells. It counts as cell-based, Canis lupus familiaris. Conditions: dog, read-out: TC50 (the source's name).
The subject of series [4] is Respiratory syncytial virus. The experiment in a line: Antiviral activity against Respiratory syncytial virus infected in human Hep2 cells assessed as inhibition of virus-induced cytopathogenic effect by plaque reduction assay. It counts as functional, organism-based. The following applies: HEp-2.
The next series deals with Influenza A virus. The series is described as follows: Antiviral activity against Influenza A virus infected in MDCK cells assessed as inhibition of virus-induced cytopathogenic effect by plaque reduction assay. It is filed as functional, organism-based.
Series [5] is described as follows: Therapeutic index, ratio of TC50 for MDCK cells to IC50 for Influenza A virus infected in MDCK cells. It is filed as cell-based. Conditions: dog, read-out: TI. A digest of the protocol:
as §1

Series [6] is described as follows: Cytotoxicity against human Hep2 cells. It counts as cell-based, HEp-2. Conditions: read-out: TC50 (the source's name).
Another series relates to Human respirovirus 3. The experiment in a line: Antiviral activity against Parainfluenza virus type 3 infected in human Hep2 cells assessed as inhibition of virus-induced cytopathogenic effect by plaque reduction assay. It counts as functional, organism-based. The following applies: Human respirovirus 3, HEp-2.

On to `C[C@H]1C(=O)O[C@H]2C[C@]3(C)O[C@H]3[C@@H]3O[C@@H]3C3=C[C@@H](OC3=O)[C@@H]21` [DIHYDROMIKANOLIDE], for which the selectivity ratio in series [1], in series [2] and in series [5] was 1.5 in each case. In addition, the CC50 in series [3] and in series [6] was 214 µM throughout. Besides, the IC50 (in series [4]; with Influenza A virus; in the series on Human respirovirus 3) was 143 µM each time.
As to `COc1ccc(-c2oc3cc(OC)c(OC)c(O)c3c(=O)c2OS(=O)(=O)O)cc1`, the selectivity ratio in series [1] is 6; in series [2], 24; in series [5], 3. Moreover, the values for the CC50 in series [3] and in series [6] were 237 µM and 472 µM, respectively. Also, the half-inhibitory concentration (IC50) in series [4] came out at 79 µM; in the series with Influenza A virus, 79 µM; in the series with Human respirovirus 3 it was 19.7 µM.
As for `NC(=O)c1ncn([C@@H]2O[C@H](CO)[C@@H](O)[C@H]2O)n1` [RIBAVIRIN], in series [3], the CC50 was above 256 µM. Further, the IC50 in series [4] is 10.7 µM; in the series on Influenza A virus, 42.6 µM; in the series with Human respirovirus 3, 10.7 µM.
On to `C[C@H]1C(=O)O[C@H]2C[C@]3(C)O[C@H]3CCC3=C[C@@H](OC3=O)[C@@H]21`, for which the values for the selectivity ratio in series [1], in series [2] and in series [5] were 16, 16 and below 1.7, respectively. The CC50 in series [3] and in series [6] was 600 µM throughout. Moreover, the half-maximal inhibitory concentration (IC50) was 37.4 µM in series [4], above 360 µM in the series with Influenza A virus and 37.4 µM in the series with Human respirovirus 3.
With `CC(C)[C@@H](C)/C=C/[C@@H](C)[C@H]1CC[C@H]2C3=CC[C@H]4C[C@@H](O)CC[C@]4(C)[C@H]3CC[C@]12C`, the results for the selectivity ratio in series [1], in series [2] and in series [5] were 6, 6 and 2, respectively. Moreover, the CC50 in series [3] amounted to 405 µM; in series [6], 303 µM. Also, the IC50 amounted to 50.5 µM in series [4], 202 µM in the series on Influenza A virus and 50.5 µM in the series on Human respirovirus 3.
Turning to `COc1ccc(-c2oc3cc(OC)c(OC)c(O)c3c(=O)c2O)cc1` [MIKANIN], the selectivity ratio worked out at 1.5 in series [1], 2 in series [2] and 3 in series [5]. The values for the CC50 in series [3] and in series [6] were 500 µM and 83.1 µM, respectively. Besides, the concentration for half-maximal inhibition (IC50) stood at 55.5 µM in series [4], 167 µM with Influenza A virus and 41.6 µM in the series with Human respirovirus 3.
Take `CC(=O)O[C@H]1C[C@@H]2O[C@@]2(C)C[C@@H]2OC(=O)[C@H](C)[C@H]2[C@H]2C=C1C(=O)O2`: the selectivity ratio in series [1] came out at 3; in series [2] it was 1; in series [5] it was 1. For the same molecule, the CC50 in series [3] and in series [6] was 186 µM each time. Also, the IC50 in series [4] was 61.9 µM; with Influenza A virus it was 186 µM; in the series with Human respirovirus 3, 186 µM.
